The structures appear in SMILES notation.

The GI50 is the concentration at which growth is held to half of that of the control. Low readings indicate greater sensitivity of the cells, high ones lower sensitivity of the cells. Broadly, the IC50 is the concentration that gives 50% inhibition.

For one test, the system named is SN12C. In words: In vitro cytotoxicity against human renal SN12C cells. Format: functional.
A further test deals with Tubulin beta chain (Bos taurus, UniProt Q6B856). Description: Inhibition of bovine tubulin polymerization. The gist of the method: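 Electrophoretically homogeneous bovine brain tubulin. Polymerization followed spectrophotometrically with a temperature jump from 2-4 °C to 30 °C.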
A further test relates to MDA-MB-435. Description: In vitro cytotoxicity against human breast MDA-MB-435 cells. Format: functional.
Test [1] addresses Epidermal growth factor receptor (Mus musculus, UniProt Q01279). In words: Inhibition of epidermal growth factor receptor phosphorylation in BaF3 mouse lymphoid cells. The test is classed as cell-based. An outline of the steps:
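BaF3/EGFR cells serum-starved 24 h, then about 10^7 cells/mL treated 2 h at 37 °C with inhibitor at 3-5 concentrations. Chilled 20 min, then given EGF 100 ng/mL for 7 min on ice. Lysates precipitated on concanavalin A beads, run on SDS/PAGE, and immunoblotted with antiphosphotyrosine using ECL detection.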

The next test has as its system HOP-62. Description: In vitro cytotoxicity against human lung HOP-62 cells. The test is classed as functional.
Another test has as its system DU-145. Description: In vitro cytotoxicity against human prostate DU-145 cells. Format: functional.
The test system of the next test is MCF-10A. Description: Inhibition of DNA synthesis in MCF-10A cells. The test is classed as functional, cell-based. The following applies: Homo sapiens. An outline of the steps:
(§1)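 Cells seeded at 10^5/well and grown 24 h at 37 °C, then given inhibitor in DMSO at 3-5 concentrations, 3-4 wells each, for 48 h. [3H]thymidine pulse for 2 h. TCA-precipitated label solubilized in perchloric acid and counted.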

Test [2] concerns the target Tyrosine-protein kinase SYK (Homo sapiens, UniProt P43405). In words: In vitro inhibition of Syk protein tyrosine kinase. The test is classed as functional. The gist of the method:
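Full-length GST-Syk from baculovirus-infected Sf9 cell lysates, held on glutathione-agarose. Stopped with 10 mM EDTA, beads washed, read by scintillation counting. IC50 determined graphically against DMSO control.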

The next test relates to Cancer cell lines. In words: Mean graph mid point (MGM) for growth inhibition of all human cancer cell lines successfully tested. The test is classed as functional.
A further test deals with SF-539. Description: In vitro cytotoxicity against human CNS SF-539 cells. Format: functional.
A further test has as its system MCF7. In words: Inhibition of DNA synthesis in MCF-7 cells. The test is classed as functional, cell-based. The conditions noted are these: Homo sapiens. The gist of the method: as §1
In another test the test system is HCT-116. In words: In vitro cytotoxicity against human colon HCT116 cell culture. Format: functional.
A further test has as its system OVCAR-3. In words: In vitro cytotoxicity against human ovarian OVCAR-3 cells. Format: functional.
In a further test the test system is CCRF-CEM. Description: Cytotoxic effect on human leukemia CCRF-CEM cells. The test is classed as functional.
For a further test, the system named is UACC-62. Description: In vitro cytotoxicity against human melanoma UACC-62 cells. Format: functional.

Chain of Tubulin beta chain (Q6B856 whole entry): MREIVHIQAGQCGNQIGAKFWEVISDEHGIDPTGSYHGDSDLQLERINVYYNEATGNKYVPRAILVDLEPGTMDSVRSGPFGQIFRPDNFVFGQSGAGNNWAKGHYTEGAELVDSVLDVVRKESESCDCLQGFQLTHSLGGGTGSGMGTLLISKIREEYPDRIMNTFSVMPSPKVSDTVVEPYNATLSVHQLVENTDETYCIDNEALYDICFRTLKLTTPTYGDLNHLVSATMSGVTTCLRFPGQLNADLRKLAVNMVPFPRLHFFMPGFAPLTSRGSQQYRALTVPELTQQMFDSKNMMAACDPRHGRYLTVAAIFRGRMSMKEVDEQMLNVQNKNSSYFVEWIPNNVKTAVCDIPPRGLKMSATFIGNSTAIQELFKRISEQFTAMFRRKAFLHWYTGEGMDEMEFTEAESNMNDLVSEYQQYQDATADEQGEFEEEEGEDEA
Chain of Epidermal growth factor receptor (Q01279 whole entry): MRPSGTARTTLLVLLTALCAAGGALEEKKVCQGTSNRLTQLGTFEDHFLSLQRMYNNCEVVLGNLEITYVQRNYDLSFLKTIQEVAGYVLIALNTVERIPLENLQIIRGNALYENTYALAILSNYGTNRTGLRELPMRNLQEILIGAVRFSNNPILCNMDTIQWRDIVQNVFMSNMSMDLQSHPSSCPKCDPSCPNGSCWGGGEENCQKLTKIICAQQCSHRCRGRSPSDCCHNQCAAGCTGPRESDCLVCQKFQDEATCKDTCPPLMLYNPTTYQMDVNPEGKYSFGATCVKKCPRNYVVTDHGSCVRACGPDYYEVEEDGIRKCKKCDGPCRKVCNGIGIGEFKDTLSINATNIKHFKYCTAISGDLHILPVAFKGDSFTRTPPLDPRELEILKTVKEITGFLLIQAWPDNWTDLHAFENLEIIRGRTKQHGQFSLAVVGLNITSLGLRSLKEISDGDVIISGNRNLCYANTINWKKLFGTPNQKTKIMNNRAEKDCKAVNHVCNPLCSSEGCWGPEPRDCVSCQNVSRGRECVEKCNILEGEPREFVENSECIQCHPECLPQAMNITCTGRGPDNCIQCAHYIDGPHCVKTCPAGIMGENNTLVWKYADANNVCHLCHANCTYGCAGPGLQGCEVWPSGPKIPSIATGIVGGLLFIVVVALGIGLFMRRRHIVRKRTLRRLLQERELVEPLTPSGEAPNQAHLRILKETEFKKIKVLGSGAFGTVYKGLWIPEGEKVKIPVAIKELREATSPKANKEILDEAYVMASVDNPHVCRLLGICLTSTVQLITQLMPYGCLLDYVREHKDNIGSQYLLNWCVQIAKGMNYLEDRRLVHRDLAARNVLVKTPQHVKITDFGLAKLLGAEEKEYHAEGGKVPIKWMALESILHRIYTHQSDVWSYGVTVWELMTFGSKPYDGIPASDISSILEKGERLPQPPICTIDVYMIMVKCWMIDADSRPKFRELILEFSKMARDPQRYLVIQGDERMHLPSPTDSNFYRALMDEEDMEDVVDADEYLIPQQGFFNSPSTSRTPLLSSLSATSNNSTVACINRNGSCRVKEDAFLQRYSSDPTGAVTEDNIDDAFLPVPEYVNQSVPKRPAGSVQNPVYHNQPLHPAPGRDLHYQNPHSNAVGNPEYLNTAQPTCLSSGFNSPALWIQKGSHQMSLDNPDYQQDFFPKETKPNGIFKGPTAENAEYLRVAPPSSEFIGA

For the molecule `O=C(NCCc1ccccc1)c1cc(NCc2cc(O)ccc2O)ccc1O`, the GI50 in the test on SN12C turned out to be 18 µM; in the test on MDA-MB-435, 19 µM; in the test with HOP-62, 20 µM; in the test with DU-145 it was 16 µM; in the test with SF-539, 17 µM; in the test on HCT-116, 18 µM. For the same molecule, the GI50 amounted to 7.7 µM with OVCAR-3, 2.7 µM with CCRF-CEM and 14 µM in the test with UACC-62. In addition, the IC50 against Tubulin beta chain was 3.6 µM; in test [1], 10 µM; with MCF-10A it was 11 µM; in test [2] it was 5 µM; in the test on MCF7, 9 µM. This molecule displayed an MGM in the test with Cancer cell lines of 14.8 µM.
`O=C(NCCc1ccc(O)cc1)c1cc(NCc2cc(O)ccc2O)ccc1O`: the GI50 with SN12C is 19 µM; with MDA-MB-435 it was 23 µM; in the test with HOP-62, 2.5 µM; in the test with DU-145, 17 µM; in the test with SF-539, 2.5 µM; in the test with HCT-116 it was 16 µM. Further, the results for the GI50 with OVCAR-3 and with UACC-62 were 62 µM and 18 µM, respectively. For the same molecule, the IC50 at Tubulin beta chain stood at 4.5 µM; in test [1], 300 µM; with MCF-10A, 15 µM; in [2] it was 5 µM; in the test with MCF7 it was 16 µM. The MGM with Cancer cell lines was found to be 20.4 µM.
On to `O=C(NCCc1ccccc1)c1ccc(NCc2cc(O)ccc2O)cc1`, for which the GI50 was determined as 7.4 µM with SN12C; 5.1 µM with MDA-MB-435; 13 µM with HOP-62; 14 µM with DU-145; 8.5 µM in the test with SF-539; 7.4 µM in the test with HCT-116. For the same molecule, the GI50 stood at 2.7 µM in the test with OVCAR-3, 0.59 µM in the test on CCRF-CEM and 9.4 µM with UACC-62. Moreover, the IC50 at Tubulin beta chain is 4.9 µM; in test [1] it was > 200 µM; with MCF-10A, 7 µM; in test [2] it was 5 µM; with MCF7 it was 3 µM. Also, in the test on Cancer cell lines, the MGM was determined as 6.4 µM.
Turning to `COc1ccc(CCNC(=O)c2cc(NCc3cc(O)ccc3O)ccc2O)cc1`, the concentration for 50% growth inhibition (GI50) with SN12C turned out to be 72 µM; in the test on MDA-MB-435 it was 16 µM; in the test on HOP-62, 12 µM; with DU-145, 21 µM; in the test on SF-539 it was 16 µM; with HCT-116, 23 µM. In addition, the values for the GI50 in the test with OVCAR-3, in the test with CCRF-CEM and in the test with UACC-62 were 5.5 µM, 3.2 µM and 14 µM, respectively. In addition, the IC50 against Tubulin beta chain was 4.2 µM; in [1], > 100 µM; in the test on MCF-10A it was 11 µM; in test [2], 50 µM; in the test on MCF7, 14 µM. Besides, the MGM with Cancer cell lines came out at 15.4 µM.
For the molecule `O=C(NCCc1ccccc1)c1cccc(NCc2cc(O)ccc2O)c1`, the 50% growth inhibitory concentration (GI50) in the test on SN12C amounted to 13 µM; in the test with MDA-MB-435, 15 µM; in the test with HOP-62, 3.8 µM; in the test with DU-145, 17 µM; in the test on SF-539, 15 µM; in the test on HCT-116 it was 16 µM. The figures for the GI50 in the test with OVCAR-3, with CCRF-CEM and in the test with UACC-62 were 2.8 µM, 4.4 µM and 13 µM, respectively. For the same molecule, the IC50 was 6.9 µM at Tubulin beta chain; 500 µM in test [1]; 6 µM with MCF-10A; > 100 µM in test [2]; 5 µM in the test with MCF7. The same molecule gave an MGM with Cancer cell lines of 12.1 µM.
Consider `O=C(NC1CCc2ccccc2C1)c1cc(NCc2cc(O)ccc2O)ccc1O` (stereo unspecified), for which the GI50 was 18 µM in the test with SN12C; 9.2 µM in the test with MDA-MB-435; 17 µM in the test on HOP-62; 17 µM in the test with DU-145; 2.7 µM in the test on SF-539; 16 µM in the test on HCT-116. The GI50 was determined as 7.9 µM with OVCAR-3, 1.4 µM in the test with CCRF-CEM and 14 µM in the test on UACC-62. Further, the IC50 on Tubulin beta chain came to 5.3 µM; in test [1], 4 µM; in the test on MCF-10A, 6 µM; in [2], 8 µM; in the test with MCF7, 10 µM. The same molecule yielded an MGM in the test on Cancer cell lines of 11.2 µM.
For `O=C(NCCCc1ccccc1)c1cc(NCc2cc(O)ccc2O)ccc1O`, the GI50 in the test on SN12C worked out at 15 µM; with MDA-MB-435, 18 µM; with HOP-62, 22 µM; in the test on DU-145, 8.4 µM; in the test on SF-539, 16 µM; in the test on HCT-116, 24 µM. For the same molecule, the GI50 amounted to 6.5 µM with OVCAR-3, 2.4 µM in the test on CCRF-CEM and 14 µM in the test with UACC-62. For the same molecule, the IC50 against Tubulin beta chain amounted to 5 µM; in test [1], 1 µM; in the test on MCF-10A, 2 µM; in [2], 28 µM; in the test with MCF7, 2 µM. The molecule also registered an MGM in the test with Cancer cell lines of 13.2 µM.
For `O=C(NCc1ccccc1)c1cc(NCc2cc(O)ccc2O)ccc1O`, the GI50 in the test with SN12C stood at 12 µM; in the test with MDA-MB-435, 30 µM; with HOP-62 it was 23 µM; with DU-145, 16 µM; with SF-539, 21 µM; in the test with HCT-116, 17 µM. The GI50 with OVCAR-3 stood at 21 µM; with CCRF-CEM, 3.2 µM; in the test on UACC-62 it was 15 µM. Further, the IC50 was 3.2 µM on Tubulin beta chain; 8 µM in test [1]; 17 µM with MCF-10A; 25 µM in [2]; 17 µM in the test on MCF7. In the test with Cancer cell lines, this molecule registered an MGM of 15.5 µM.
Turning to `O=C(NCCc1ccc(Br)cc1)c1cc(NCc2cc(O)ccc2O)ccc1O`, the GI50 in the test on SN12C was 6.3 µM; in the test with MDA-MB-435, 10 µM; in the test on HOP-62 it was 18 µM; with DU-145, 16 µM; with SF-539, 15.8 µM; with HCT-116, 7.6 µM. Also, the GI50 with OVCAR-3 stood at 4.2 µM; in the test with UACC-62 it was 8.6 µM. Further, the IC50 at Tubulin beta chain worked out at 4.2 µM; in [1] it was 35 µM; in the test on MCF-10A, 6 µM; in test [2], 45 µM; with MCF7, 7 µM. The molecule further showed an MGM in the test with Cancer cell lines of 7.6 µM.
Consider `O=C(NCc1ccccc1)c1ccc(NCc2cc(O)ccc2O)cc1`, for which the GI50 in the test on SN12C stood at 9.7 µM; with MDA-MB-435, 12 µM; with HOP-62, 20 µM; in the test with DU-145 it was 15 µM; in the test with SF-539, 9.7 µM; in the test with HCT-116, 10 µM. In addition, the GI50 in the test with OVCAR-3 is 6.8 µM; in the test on CCRF-CEM it was 2.7 µM; with UACC-62, 12 µM. The IC50 in test [1] was > 100 µM; in the test with MCF-10A it was 34 µM; in test [2], 18 µM; in the test with MCF7, 16 µM. Also, the MGM with Cancer cell lines came to 8.8 µM.
`O=C(NCCc1ccccn1)c1cc(NCc2cc(O)ccc2O)ccc1O`: the GI50 was found to be 19 µM in the test with SN12C; 13 µM in the test on MDA-MB-435; 20 µM in the test on HOP-62; 17 µM in the test with DU-145; 29 µM in the test with SF-539; 17 µM with HCT-116. Also, the GI50 with OVCAR-3 stood at 17 µM; in the test on CCRF-CEM, 1 µM; with UACC-62, 17 µM. Besides, the IC50 against Tubulin beta chain worked out at 3.6 µM; in test [1] it was 15 µM; in the test with MCF-10A, 7 µM; in the test on MCF7, 11 µM. For the same molecule, the MGM in the test on Cancer cell lines stood at 16 µM.
